Compound activity from PubChem.
KCNK3 inh = human KCNK3 channel inhibition, primary screen | B-score at 10 µM | actives 0.84% (n = 340,000) | AID 602410 | CHO-KCNK3 thallium flux, FluxOR fluorescence; active compounds read low;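 active = B-score under library mean minus 4 SD, starting fluorescence ratio at most library mean plus 5 SD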;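 also: more negative B-score means stronger inhibition of thallium flux through KCNK3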
hERG protect = compounds protecting human hERG from proarrhythmic drug block. CHO-hERG, FluxOR thallium flux, dofetilide IC70 present. activation (rescue from dofetilide block), less the hit threshold, % at 10 µM. actives 0.51% (n = 310,000). AID 1511;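 active = activation above the mean of controls blocked by dofetilide plus 5 SD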;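 also: thallium influx through hERG after potassium depolarization seen as dye fluorescence rise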
KCNQ1 pot = potentiators or activators of human KCNQ1 potassium channel. CHO-K1 KCNQ1, thallium flux FluxOR fluorescence; active compounds read high. B-score at 10 µM. actives 0.35% (n = 310,000);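 active = fluorescence ratio B-score, a plate-corrected score, at least three library SD, with initial intensity B-score within 5 SD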
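Assay system: stable KCNQ1 CHO-K1 line; medium: assay buffer, equal DMSO in all wells; timing: 90 min dye loading and 20 min compound exposure, both at room temperature; technique: kinetic FluxOR thallium fluorescence, 10-s 1-Hz baseline, 110-s post-stimulus read; read-out basis: B score of baseline-normalized fluorescence ratio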
KCNK9 block = inhibitors of human KCNK9 two-pore domain potassium channel; HEK293 KCNK9, FluxOR thallium flux fluorescence; active compounds read low; B-score at 10 µM; actives 1.2% (n = 310,000); AID 488922;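 active = ratio B-score over 3 SD below the library mean, with starting fluorescence within 5 SD of its mean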;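 also: negative B-score means less thallium flux so channel inhibition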
Target sequence (Q9NPC2 whole entry, looked up, the tested form may be a part): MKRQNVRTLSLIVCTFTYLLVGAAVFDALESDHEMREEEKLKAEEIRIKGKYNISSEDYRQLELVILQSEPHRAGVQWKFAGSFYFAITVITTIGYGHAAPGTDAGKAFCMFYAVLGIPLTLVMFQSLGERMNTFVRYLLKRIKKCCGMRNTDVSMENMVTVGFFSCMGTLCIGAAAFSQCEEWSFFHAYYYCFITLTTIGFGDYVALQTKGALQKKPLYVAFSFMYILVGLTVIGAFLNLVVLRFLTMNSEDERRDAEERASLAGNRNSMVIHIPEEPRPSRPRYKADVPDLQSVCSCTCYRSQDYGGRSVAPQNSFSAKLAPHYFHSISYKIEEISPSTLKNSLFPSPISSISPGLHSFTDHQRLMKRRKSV
KCNQ1 block = inhibitors of human KCNQ1 potassium channel | P51787 | CHO-K1 KCNQ1, FluxOR thallium flux fluorescence; active compounds read high | B-score at 10 µM | actives 1.3% (n = 310,000) | AID 2642;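 active = compounds whose thallium flux B-score, printed positive for inhibition, exceeds three library SD while starting fluorescence stays within three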;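 also: channel opened by potassium depolarization with thallium stimulus after 20 min compound exposure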
KCNQ1 block val = human KCNQ1 channel inhibition, validation assay; shares compounds with KCNQ1 block; inhibition, % at 10 µM; KCNQ1 cell line, FluxOR thallium flux fluorescence; actives 93% (n = 1,600); AID 588353;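 active = primary screen active, with duplicate mean exceeding buffer control mean plus 3 SD of buffer wells, cut at about 28% in these data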;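 also: 0% = buffer control ratio and 100% = XE991 inhibitor control ratio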
CHO Tl flux = counter-screen for KCNQ1 inhibitors: effect in parental CHO cells | actives 21% (n = 1,600) | shares compounds with KCNQ1 block | parental CHO-K1, FluxOR thallium flux fluorescence ratio; active compounds read low; zero means no signal rise above baseline | fluorescence ratio (Tl flux) at 10 µM;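 active = mean of duplicate thallium-flux fluorescence ratios in parental host cells more than 5 SD below the buffer control mean, cut at about 0.38 in these data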;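 also: ratio is peak minus minimum fluorescence divided by baseline fluorescence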
KCNQ1 ephys val = human KCNQ1 inhibition validated by electrophysiology | shares compounds with KCNQ1 block | KCNQ1-CHO cells, automated patch clamp current | calls only at 10 µM | actives 20% (n = 490) | AID 624120;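 active = KCNQ1 current drop exceeding 3 SD of negative control wells, seen in both duplicate runs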;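 also: steady state current during a 2 s step from -80 to +40 mV; negative values mean current inhibition and positive values mean potentiation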
KCNQ2 spec = KCNQ1 inhibitor that also blocks rat KCNQ2 channel | shares compounds with KCNQ1 block | KCNQ2 cells, FluxOR thallium flux fluorescence | inhibition, % at 10 µM | actives 71% (n = 1,600) | AID 651746;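 active = mean percent inhibition of the KCNQ2 thallium signal more than 5 SD above the buffer-only control wells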;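 also: KCNQ2 expressed in CHO cells; 0% = buffer control wells and 100% = XE-991 inhibitor control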
KCNQ1-KCNE1 inh = selectivity of KCNQ1 inhibitors: inhibition of human KCNQ1/KCNE1 channel | shares compounds with KCNQ1 block | KCNQ1/KCNE1 cells, FluxOR thallium flux fluorescence | inhibition, % at 10 µM | actives 77% (n = 1,600) | AID 652147;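 active = mean percent inhibition of duplicate wells above the buffer-only control mean plus 3 SD of those controls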;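 also: 0% = buffer only wells and 100% = XE-991 inhibitor control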
Active calls of the source: *; i = inactive; / = not tested or not shown; + = active, no number. Hits are enriched below; roughly 3.1% of the tested compounds scored in any of these assays.

SMILES	KCNK3 inh	hERG protect	KCNQ1 pot	KCNK9 block	KCNQ1 block	KCNQ1 block val	CHO Tl flux	KCNQ2 spec	KCNQ1-KCNE1 inh	others
COc1cccc(Nc2nc(-c3ccc(O)cc3)cs2)c1	i	-32	i	i	i	/	/	/	/
CCc1nn(CC(=O)NCCC2=CCCCC2)c(=O)c2cc3cc(F)ccc3n12	i	-8	i	i	i	/	/	/	/
CC(=O)Nc1cccc(-c2csc(Nc3cc(C)ccn3)n2)c1	i	-17	i	i	6*	70*	0.51	90%*	38%*
O=C(NC1CCCCC1)N1CCSC1=Nc1ccccc1	i	-20	i	i	10*	103*	0.41	110%*	111%*	KCNQ1 ephys val=i
Fc1ccc2nc(Nc3ccccc3)sc2c1	i	-12	i	i	i	/	/	/	/
Cc1cccc(-c2cc(C(=O)Nc3ccc4c(c3)OCCO4)c3ccccc3n2)c1	i	-10	i	i	9*	78*	0.39	116%*	93%*
Cn1c(=O)c2[nH]c(-c3ccccc3Cl)c(O)c2n(C)c1=O	i	-5	i	i	6*	82*	0.41	i	98%*
C=CCNc1ncnc2c1[nH]c1ccc(Cl)cc12	i	-9	i	i	7*	84*	0.52	i	i
COCCN1CCN(c2cc(-c3ccccc3)nc3cc(-c4cccc(F)c4)nn23)CC1	i	-12	i	i	6*	118*	0.34*	133%*	156%*
Cc1ccc(-c2csc(N3CCC(NS(=O)(=O)c4ccc5c(c4)OCCO5)CC3)n2)cc1	i	-14	i	i	6*	106*	0.42	96%*	100%*	KCNQ1 ephys val=i
O=C(CSC1=NS(=O)(=O)c2ccccc21)Nc1ccccc1	i	-24	i	i	7*	78*	0.4	85%*	122%*
CC(C)COC(=O)NCCOC(=O)Nc1cccc(Cl)c1	i	-13	i	i	8*	124*	0.46	113%*	91%*	KCNQ1 ephys val=+
O=C(Nc1ccccn1)c1cc(-c2cccc(Cl)c2)nc2ccccc12	i	-19	i	i	7*	92*	0.41	115%*	151%*	KCNQ1 ephys val=i
CC(C)c1ccc(NC2CCCN(C(=O)c3ccc(N4CCOCC4)cc3)C2)cc1 (centres undefined)	i	-12	i	i	i	/	/	/	/
Cn1nc(C(C)(C)C)cc1C(=O)NN1CCOCC1	i	-9	i	i	i	/	/	/	/
CCc1ccc2[nH]c(=O)c(-c3ccccc3)c(O)c2c1	i	-4	i	i	i	/	/	/	/
Cc1nnsc1C(=O)NNC(=O)c1ccc(C(F)(F)F)cc1	i	-6	i	i	i	/	/	/	/
Cc1nc(N)nc(N)c1-c1ccc([N+](=O)[O-])cc1	i	/	/	/	/	/	/	/	/
Cc1cccc(C(=O)Nc2cc(S(=O)(=O)N3CCOCC3)ccc2N2CCCC2)c1	i	/	/	/	/	/	/	/	/
CCOC(=O)c1cccc(Nc2nc(-c3cccnc3)nc3ccccc23)c1	i	-19	i	i	7*	124*	0.39	122%*	+	KCNQ1 ephys val=i
CN(C)c1ccc(N=C/C=C2\N(C)c3ccccc3C2(C)C)cc1	i	-16	i	i	14*	0	0.54	i	i
COc1cccc(CNC(=O)CCc2ccc(OC)c(OC)c2)c1	i	-4	i	i	i	/	/	/	/
CC1CCN(CCCNC(=O)c2ccc3c(=O)n(Cc4ccc(Cl)cc4)c(=S)[nH]c3c2)CC1	i	-44	i	i	7*	0	0.48	i	i
O=c1cc(-c2ccccc2)oc2cc(O)ccc12	i	/	/	/	/	/	/	/	/
CCOC(=O)c1cc(C(C)(C)C)oc1CNC(=O)c1c(C)oc2c1CCCC2	i	-23	i	i	10*	141*	0.38	120%*	142%*	KCNQ1 ephys val=i
SMILES	KCNK3 inh	hERG protect	KCNQ1 pot	KCNK9 block	KCNQ1 block	KCNQ1 block val	CHO Tl flux	KCNQ2 spec	KCNQ1-KCNE1 inh	others
O=C(Nc1nc(-c2ccccc2)cs1)c1ccccc1NS(=O)(=O)c1ccc(F)cc1	i	-29	i	i	10*	105*	0.33*	i	151%*
CC(C)Cc1nnc(NC(=O)c2cc(-c3ccccc3)nc3ccccc23)s1	i	-30	i	i	6*	121*	0.51	80%*	143%*
Cc1ccc2[nH]c3c(NCc4ccco4)ncnc3c2c1	i	-20	i	i	9*	102*	0.45	70%*	39%*	KCNQ1 ephys val=i
O=C(Nc1cccc(-c2nnc(-c3ccccc3)o2)c1)c1ccco1	i	-4	i	i	i	/	/	/	/
CCC(CC)NC(=O)C1CCN(c2ccc(S(=O)(=O)N3CCOCC3)cc2[N+](=O)[O-])CC1	i	/	/	/	/	/	/	/	/
Cc1nn(-c2ccccc2)c(/N=C/c2ccccc2O)c1-c1ccccc1	i	-12	i	i	6*	119*	0.43	109%*	166%*	KCNQ1 ephys val=i
Cn1nc(-c2ccccc2)cc1NC(=O)Nc1ccc(C(C)(C)C)cc1	i	-8	i	i	9*	72*	0.48	i	42%*
COc1ccc(C(F)(F)F)cc1N/C=C\c1nnnn1-c1ccccc1	i	-15	i	i	9*	98*	0.42	64%*	79%*	KCNQ1 ephys val=i
Cc1cc2c(cc1C)N(Cc1ccc(Cl)cc1)C1=NCCCN12	i	-16	i	i	7*	91*	0.41	105%*	98%*	KCNQ1 ephys val=+
Cc1ccc(C)c(S(=O)(=O)Nc2ccc(O)c3ccccc23)c1	i	-10	i	i	i	/	/	/	/
CC(C)(C)NC(=O)c1cccc(NC(=O)Cc2cccs2)c1	i	-11	i	i	i	/	/	/	/
Cc1ccc(-n2ncc3c2CCCC3NC(=O)c2ccoc2)cc1C (centres undefined)	i	-8	i	i	i	/	/	/	/
Cc1ccc(S(=O)(=O)c2nc(Nc3ccccc3)sc2Cl)cc1	i	-7	i	i	i	/	/	/	/
CCOc1ccc(C(CC(=O)O)NC(=O)C(CC)c2ccccc2)cc1 (centres undefined)	i	-4	i	i	i	/	/	/	/
